# Where “and” joins values, the source holds several entries; their conditions need not be identical. Equal values may be shown once.
# System: Fibroblast
# Test: Multiplex assay against human fibroblast
# Format: toxicity, cell-based
# Procedure, shortened: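 Cells were classed with CellPathfinder machine-learning gating, first as Hoechst high-intensity objects or normal cells, then (normal cells) as healthy, pyknosed or fragmented nuclei, and finally (pyknosed cells) as mitotic or apoptotic. Staining of live cells at seeding used Hoechst33342, BioTracker Green Microtubule Cytoskeleton Dye, MitoTracker Red and Annexin V Alexa Fluor 680, with imaging on a CQ1 microscope at 37°C and 5% CO2 after compound addition. Tubulin, mitochondrial-mass and membrane-permeability phenotypes are per cents of healthy-nucleus cells.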
# [1] = 12 h, 1 µM, compound concentration 1 uM
# [2] = 12 h, 10 µM, compound concentration 10 uM
# [3] = 24 h, 1 µM, compound concentration 1 uM
# [4] = 24 h, 10 µM, compound concentration 10 uM
# [5] = 48 h, 1 µM, compound concentration 1 uM
# [6] = 48 h, 10 µM, compound concentration 10 uM
compound,measurement,setting,value
CCCCC1=NC2(CCCC2)C(=O)N1Cc1ccc(-c2ccccc2-c2nnn[nH]2)cc1 [IRBESARTAN],Population Apoptotic (%),[1],40% and 38%
same,Population Fragmented Nuclei (%),[1],14% and 24%
same,Population Healthy Nuclei (%),[1],67% and 55%
same,Population Hoechst High Intensity Objects (%),[1],1% and 3%
same,Population Membrane Permeable-Phenotype (%),[1],0% and 7%
same,Population Mitochondria Different-Phenotype (%),[1],5% and 2%
same,Population Mitotic Cells (%),[1],59% and 61%
same,Population Normal (%),[1],98% and 96%
same,Population Pyknosed Nuclei (%),[1],17% and 20%
same,Population Tubulin-Different-Phenotype (%),[1],28% and 43%
same,Total Cell Count,[1],159 and 187
same,Population Apoptotic (%),[2],60% and 45%
same,Population Fragmented Nuclei (%),[2],11% and 32%
same,Population Healthy Nuclei (%),[2],74% and 48%
same,Population Hoechst High Intensity Objects (%),[2],3% and 7%
same,Population Membrane Permeable-Phenotype (%),[2],3% and 12%
same,Population Mitochondria Different-Phenotype (%),[2],4% and 3%
same,Population Mitotic Cells (%),[2],40% and 54%
same,Population Normal (%),[2],96% and 92%
same,Population Pyknosed Nuclei (%),[2],13% and 18%
same,Population Tubulin-Different-Phenotype (%),[2],37% and 53%
same,Total Cell Count,[2],151 and 129
same,Population Apoptotic (%),[3],47% and 31%
same,Population Fragmented Nuclei (%),[3],19% and 25%
same,Population Healthy Nuclei (%),[3],69% and 57%
same,Population Hoechst High Intensity Objects (%),[3],2% and 3%
same,Population Membrane Permeable-Phenotype (%),[3],1%
same,Population Mitochondria Different-Phenotype (%),[3],3% and 0%
same,Population Mitotic Cells (%),[3],52% and 68%
same,Population Normal (%),[3],97% and 96%
same,Population Pyknosed Nuclei (%),[3],10% and 16%
same,Population Tubulin-Different-Phenotype (%),[3],22% and 40%
same,Total Cell Count,[3],170 and 183
same,Population Apoptotic (%),[4],56% and 45%
same,Population Healthy Nuclei (%),[4],74% and 47%
same,Population Hoechst High Intensity Objects (%),[4],1% and 2%
same,Population Membrane Permeable-Phenotype (%),[4],3% and 8%
same,Population Mitochondria Different-Phenotype (%),[4],7% and 5%
same,Population Mitotic Cells (%),[4],44% and 55%
same,Population Normal (%),[4],98% and 97%
same,Population Pyknosed Nuclei (%),[4],16%
same,Population Tubulin-Different-Phenotype (%),[4],37% and 60%
same,Total Cell Count,[4],155 and 125
same,Population Apoptotic (%),[5],60% and 55%
same,Population Fragmented Nuclei (%),[5],21% and 31%
same,Population Healthy Nuclei (%),[5],69% and 58%
same,Population Hoechst High Intensity Objects (%),[5],3% and 2%
same,Population Membrane Permeable-Phenotype (%),[5],0% and 2%
same,Population Mitochondria Different-Phenotype (%),[5],4% and 1%
same,Population Mitotic Cells (%),[5],40% and 44%
same,Population Normal (%),[5],96% and 97%
same,Population Pyknosed Nuclei (%),[5],8% and 10%
same,Population Tubulin-Different-Phenotype (%),[5],31% and 39%
same,Total Cell Count,[5],173 and 178
same,Population Apoptotic (%),[6],61% and 37%
same,Population Fragmented Nuclei (%),[6],14% and 37%
same,Population Healthy Nuclei (%),[6],66% and 48%
same,Population Hoechst High Intensity Objects (%),[6],2% and 0%
same,Population Membrane Permeable-Phenotype (%),[6],1% and 3%
same,Population Mitochondria Different-Phenotype (%),[6],5% and 1%
same,Population Mitotic Cells (%),[6],38% and 62%
same,Population Normal (%),[6],97% and 99%
same,Population Pyknosed Nuclei (%),[6],18% and 13%
same,Population Tubulin-Different-Phenotype (%),[6],38% and 58%
same,Total Cell Count,[6],141 and 117
CN(C)C(=O)Cn1cc(-c2ccc(-c3cncc4ccccc34)cc2)cn1,Population Apoptotic (%),[1],47% and 32%
same,Population Healthy Nuclei (%),[1],72% and 46%
same,Population Hoechst High Intensity Objects (%),[1],0% and 5%
same,Population Membrane Permeable-Phenotype (%),[1],0% and 5%
same,Population Mitochondria Different-Phenotype (%),[1],5% and 2%
same,Population Mitotic Cells (%),[1],52% and 67%
same,Population Normal (%),[1],100% and 94%
same,Population Pyknosed Nuclei (%),[1],16% and 20%
same,Population Tubulin-Different-Phenotype (%),[1],31% and 54%
same,Total Cell Count,[1],139 and 161
same,Population Apoptotic (%),[2],33%
same,Population Healthy Nuclei (%),[2],69% and 42%
same,Population Hoechst High Intensity Objects (%),[2],4% and 9%
same,Population Mitochondria Different-Phenotype (%),[2],12% and 5%
same,Population Mitotic Cells (%),[2],66%
same,Population Normal (%),[2],95% and 90%
same,Population Pyknosed Nuclei (%),[2],16%
same,Population Tubulin-Different-Phenotype (%),[2],52% and 81%
same,Total Cell Count,[2],113 and 98
same,Population Apoptotic (%),[3],47% and 48%
same,Population Healthy Nuclei (%),[3],73% and 38%
same,Population Hoechst High Intensity Objects (%),[3],5%
same,Population Membrane Permeable-Phenotype (%),[3],0% and 7%
same,Population Mitochondria Different-Phenotype (%),[3],3% and 5%
same,Population Mitotic Cells (%),[3],52% and 51%
same,Population Normal (%),[3],94%
same,Population Pyknosed Nuclei (%),[3],14% and 20%
same,Population Tubulin-Different-Phenotype (%),[3],37% and 61%
same,Total Cell Count,[3],137 and 156
same,Population Apoptotic (%),[4],50% and 41%
same,Population Fragmented Nuclei (%),[4],20% and 41%
same,Population Healthy Nuclei (%),[4],62% and 43%
same,Population Hoechst High Intensity Objects (%),[4],8% and 5%
same,Population Membrane Permeable-Phenotype (%),[4],0% and 11%
same,Population Mitochondria Different-Phenotype (%),[4],12% and 8%
same,Population Mitotic Cells (%),[4],50% and 58%
same,Population Normal (%),[4],91% and 94%
same,Population Pyknosed Nuclei (%),[4],17% and 15%
same,Population Tubulin-Different-Phenotype (%),[4],59% and 85%
same,Total Cell Count,[4],113 and 85
same,Population Apoptotic (%),[5],76% and 44%
same,Population Fragmented Nuclei (%),[5],21% and 36%
same,Population Healthy Nuclei (%),[5],65% and 40%
same,Population Hoechst High Intensity Objects (%),[5],6% and 7%
same,Population Membrane Permeable-Phenotype (%),[5],3% and 5%
same,Population Mitochondria Different-Phenotype (%),[5],8% and 7%
same,Population Mitotic Cells (%),[5],23% and 55%
same,Population Normal (%),[5],93% and 92%
same,Population Pyknosed Nuclei (%),[5],12% and 22%
same,Population Tubulin-Different-Phenotype (%),[5],57% and 77%
same,Total Cell Count,[5],144 and 141
same,Population Fragmented Nuclei (%),[6],24% and 47%
same,Population Healthy Nuclei (%),[6],54% and 44%
same,Population Hoechst High Intensity Objects (%),[6],9% and 0%
same,Population Membrane Permeable-Phenotype (%),[6],0% and 8%
same,Population Mitochondria Different-Phenotype (%),[6],20% and 13%
same,Population Normal (%),[6],90% and 99%
same,Population Pyknosed Nuclei (%),[6],20% and 7%
same,Population Tubulin-Different-Phenotype (%),[6],55% and 73%
same,Total Cell Count,[6],117 and 102
C[C@H](NC(=O)CNC(=O)c1cccc(Cl)c1)c1ccccc1,Population Apoptotic (%),[1],50% and 44%
same,Population Fragmented Nuclei (%),[1],18% and 28%
same,Population Healthy Nuclei (%),[1],71% and 53%
same,Population Hoechst High Intensity Objects (%),[1],0% and 3%
same,Population Membrane Permeable-Phenotype (%),[1],0% and 6%
same,Population Mitochondria Different-Phenotype (%),[1],4% and 2%
same,Population Mitotic Cells (%),[1],50% and 56%
same,Population Normal (%),[1],100% and 96%
same,Population Pyknosed Nuclei (%),[1],10% and 18%
same,Population Tubulin-Different-Phenotype (%),[1],17% and 41%
same,Total Cell Count,[1],94 and 140
same,Population Apoptotic (%),[2],48% and 43%
same,Population Fragmented Nuclei (%),[2],15% and 31%
same,Population Healthy Nuclei (%),[2],58% and 43%
same,Population Hoechst High Intensity Objects (%),[2],2% and 1%
same,Population Membrane Permeable-Phenotype (%),[2],0% and 13%
same,Population Mitochondria Different-Phenotype (%),[2],8% and 3%
same,Population Mitotic Cells (%),[2],51% and 56%
same,Population Normal (%),[2],97% and 98%
same,Population Pyknosed Nuclei (%),[2],26% and 24%
same,Population Tubulin-Different-Phenotype (%),[2],35% and 54%
same,Total Cell Count,[2],106 and 124
same,Population Apoptotic (%),[3],43% and 33%
same,Population Fragmented Nuclei (%),[3],17% and 30%
same,Population Healthy Nuclei (%),[3],65% and 50%
same,Population Hoechst High Intensity Objects (%),[3],1% and 3%
same,Population Membrane Permeable-Phenotype (%),[3],1% and 8%
same,Population Mitochondria Different-Phenotype (%),[3],3% and 4%
same,Population Mitotic Cells (%),[3],56% and 66%
same,Population Normal (%),[3],98% and 96%
same,Population Pyknosed Nuclei (%),[3],17% and 19%
same,Population Tubulin-Different-Phenotype (%),[3],25% and 42%
same,Total Cell Count,[3],93 and 145
same,Population Apoptotic (%),[4],52% and 56%
same,Population Fragmented Nuclei (%),[4],14% and 33%
same,Population Healthy Nuclei (%),[4],61% and 45%
same,Population Hoechst High Intensity Objects (%),[4],2% and 5%
same,Population Membrane Permeable-Phenotype (%),[4],1% and 5%
same,Population Mitochondria Different-Phenotype (%),[4],3% and 7%
same,Population Mitotic Cells (%),[4],48% and 43%
same,Population Normal (%),[4],97% and 94%
same,Population Pyknosed Nuclei (%),[4],24% and 20%
same,Population Tubulin-Different-Phenotype (%),[4],45% and 64%
same,Total Cell Count,[4],107 and 118
same,Population Apoptotic (%),[5],33% and 40%
same,Population Fragmented Nuclei (%),[5],20% and 29%
same,Population Healthy Nuclei (%),[5],67% and 52%
same,Population Hoechst High Intensity Objects (%),[5],1% and 3%
same,Population Membrane Permeable-Phenotype (%),[5],0% and 4%
same,Population Mitochondria Different-Phenotype (%),[5],0% and 2%
same,Population Mitotic Cells (%),[5],66% and 60%
same,Population Normal (%),[5],98% and 96%
same,Population Pyknosed Nuclei (%),[5],12% and 17%
same,Population Tubulin-Different-Phenotype (%),[5],26% and 44%
same,Total Cell Count,[5],95 and 147
same,Population Apoptotic (%),[6],68% and 69%
same,Population Fragmented Nuclei (%),[6],15% and 38%
same,Population Healthy Nuclei (%),[6],56% and 50%
same,Population Hoechst High Intensity Objects (%),[6],7% and 4%
same,Population Membrane Permeable-Phenotype (%),[6],1% and 6%
same,Population Mitochondria Different-Phenotype (%),[6],15% and 5%
same,Population Mitotic Cells (%),[6],31% and 30%
same,Population Normal (%),[6],92% and 95%
same,Population Pyknosed Nuclei (%),[6],27% and 11%
same,Population Tubulin-Different-Phenotype (%),[6],50% and 67%
same,Total Cell Count,[6],112 and 121

# — ChEMBL document CHEMBL5724801, “EUbOPEN Chemogenomics Library - Multiplex” (2024)
